Laboratory results taken from ChEMBL document CHEMBL1139669, “8-Fluoroimidazo[1,2-a]pyridine: synthesis, physicochemical properties and evaluation as a bioisosteric replacement for imidazo[1,2-a]pyrimidine in an allosteric modulator ligand of the GABA A receptor” (Bioorg Med Chem Lett, 2006).

Columns and labels:
[1] = molecular target: T1, GABA-A receptor; alpha-1/beta-3/gamma-2 (Homo sapiens, UniProt P14867+P18507+P28472); experiment: Displacement of [3H]Ro 15-1788 from human GABA-Aalpha1 receptor plus beta-3-gamma-2 expressed in mouse L(tk-) cells; type: cell-based
T1 sequence (P14867 whole entry): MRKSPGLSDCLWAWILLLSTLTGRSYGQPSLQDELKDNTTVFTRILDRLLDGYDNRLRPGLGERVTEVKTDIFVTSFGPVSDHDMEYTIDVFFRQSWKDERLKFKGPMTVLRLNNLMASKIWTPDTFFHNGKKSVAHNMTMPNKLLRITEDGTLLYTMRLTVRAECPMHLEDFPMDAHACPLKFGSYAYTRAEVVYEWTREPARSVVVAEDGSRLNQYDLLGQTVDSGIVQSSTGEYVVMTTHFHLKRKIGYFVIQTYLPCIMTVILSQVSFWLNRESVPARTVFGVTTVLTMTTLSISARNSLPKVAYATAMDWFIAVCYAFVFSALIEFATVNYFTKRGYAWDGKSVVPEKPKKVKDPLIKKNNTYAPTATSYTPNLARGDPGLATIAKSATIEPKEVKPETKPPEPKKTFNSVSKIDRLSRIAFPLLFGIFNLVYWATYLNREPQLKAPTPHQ
T1 sequence (P18507 whole entry): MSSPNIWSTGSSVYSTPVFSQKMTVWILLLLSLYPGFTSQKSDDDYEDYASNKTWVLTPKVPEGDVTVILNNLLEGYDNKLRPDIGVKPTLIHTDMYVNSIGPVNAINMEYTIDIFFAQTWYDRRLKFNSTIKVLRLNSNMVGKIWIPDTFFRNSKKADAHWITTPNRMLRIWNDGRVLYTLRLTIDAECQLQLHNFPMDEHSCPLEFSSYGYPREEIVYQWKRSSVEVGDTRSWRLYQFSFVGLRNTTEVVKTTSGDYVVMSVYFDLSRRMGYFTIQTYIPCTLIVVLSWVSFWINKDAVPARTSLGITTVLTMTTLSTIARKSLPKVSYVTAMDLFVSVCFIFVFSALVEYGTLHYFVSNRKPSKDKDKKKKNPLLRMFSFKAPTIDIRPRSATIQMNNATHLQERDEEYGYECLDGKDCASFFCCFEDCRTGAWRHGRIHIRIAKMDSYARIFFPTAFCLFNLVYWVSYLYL
T1 sequence (P28472 whole entry): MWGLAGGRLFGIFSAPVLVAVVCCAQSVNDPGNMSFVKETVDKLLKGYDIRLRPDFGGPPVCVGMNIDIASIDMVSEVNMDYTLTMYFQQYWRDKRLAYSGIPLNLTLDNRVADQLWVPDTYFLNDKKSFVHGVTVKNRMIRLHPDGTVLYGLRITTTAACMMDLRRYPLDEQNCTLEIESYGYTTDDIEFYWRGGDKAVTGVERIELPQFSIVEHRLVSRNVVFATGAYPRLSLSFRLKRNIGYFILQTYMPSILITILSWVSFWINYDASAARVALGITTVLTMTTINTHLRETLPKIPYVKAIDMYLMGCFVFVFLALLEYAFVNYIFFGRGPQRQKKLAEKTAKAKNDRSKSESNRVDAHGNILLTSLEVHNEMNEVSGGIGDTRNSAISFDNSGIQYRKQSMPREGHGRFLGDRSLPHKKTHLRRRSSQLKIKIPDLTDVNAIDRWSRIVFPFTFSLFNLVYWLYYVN
Method in brief: (§1)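 Competition binding against [³H]Ro15-1788 used at twice its Kd, with human GABA-A αxβ3γ2 receptors (α1 or α3) stably expressed in mouse LTK fibroblasts. Ki was calculated by Cheng-Prusoff from the inhibition curves. Values are means of three determinations.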

[2] = molecular target: T2, GABA-A receptor; alpha-1/beta-3/gamma-2 (Homo sapiens) (UniProt P14867+P18507+P28472); experiment: Efficacy against GABA-Aalpha1 receptor plus beta3gamma2 expressed in mouse L(tk-) cells relative to chlorodiazepoxide by chlorine flux assay; type: functional, cell-based
Method in brief: (§2)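 Human GABA-A αxβ3γ2 receptors (α1 or α3) stably expressed in mouse LTK fibroblasts. ³⁶Cl⁻ flux assay with drug at 1000× Ki and GABA at EC20. Efficacy expressed relative to the maximal response of the full agonist chlordiazepoxide. Means of at least 7 determinations.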

[3] = molecular target: GABA-A receptor; alpha-3/beta-3/gamma-2 (Homo sapiens) (UniProt P18507+P28472+P34903); experiment: Efficacy against GABA-Aalpha3 receptor plus beta-3-gamma-2 expressed in mouse L(tk-) cells relative to chlorodiazepoxide by chlorine flux assay; type: functional, cell-based; method in brief: as §2
[4] = molecular target: T3, GABA-A receptor; alpha-3/beta-3/gamma-2 (Homo sapiens, UniProt P18507+P28472+P34903); experiment: Displacement of [3H]Ro 15-1788 from human GABA-Aalpha3 receptor plus beta-3-gamma-2 expressed in mouse L(tk-) cells; type: cell-based; method in brief: as §1
T3 sequence (P18507 whole entry): T1 sequence (P18507 whole entry)
T3 sequence (P28472 whole entry): T1 sequence (P28472 whole entry)
T3 sequence (P34903 whole entry): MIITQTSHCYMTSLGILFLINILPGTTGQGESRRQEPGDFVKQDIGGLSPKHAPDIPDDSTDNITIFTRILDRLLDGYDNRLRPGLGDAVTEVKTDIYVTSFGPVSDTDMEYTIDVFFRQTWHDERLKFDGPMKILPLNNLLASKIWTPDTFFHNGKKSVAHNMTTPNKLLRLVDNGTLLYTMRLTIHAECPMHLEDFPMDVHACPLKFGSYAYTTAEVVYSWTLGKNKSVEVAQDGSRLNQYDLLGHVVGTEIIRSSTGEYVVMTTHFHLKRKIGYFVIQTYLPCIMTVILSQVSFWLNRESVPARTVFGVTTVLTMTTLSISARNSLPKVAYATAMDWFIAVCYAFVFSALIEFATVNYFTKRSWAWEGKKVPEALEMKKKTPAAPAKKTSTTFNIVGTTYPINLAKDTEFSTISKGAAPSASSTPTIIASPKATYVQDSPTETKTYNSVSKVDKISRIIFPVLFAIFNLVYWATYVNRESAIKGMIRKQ

[5] = Dissociation constant, pKa of the compound; type: physicochemical
Method in brief: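 pKa determined from changes in the UV chromophore during a pH titration.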

[6] = Distribution coefficient, log D at pH 7.4; type: physicochemical; settings: octanol/water
Method in brief: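 Shake-flask partitioning between octanol and pH 7.4 aqueous buffer, shaken 20 min. logD7.4 is taken as the ratio of concentrations in octanol and in buffer.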

[7] = molecular target: T2, GABA-A receptor; alpha-1/beta-3/gamma-2 (Homo sapiens); experiment: Efficacy against GABA-Aalpha1 receptor plus beta-3-gamma-2 expressed in mouse L(tk-) cells relative to chlorodiazepoxide by electrophysiology method; type: functional, cell-based
Method in brief: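 Human GABA-A α1β3γ2 receptors stably expressed in mouse LTK fibroblasts. Electrophysiology measured maximum modulation of the GABA EC20 response, expressed relative to the maximal response of the full agonist chlordiazepoxide. Means of at least 5 determinations.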

Row | SMILES | Ki [1] [nM] | Efficacy [2] [%] | Efficacy [3] [%] | Ki [4] [nM] | pKa [5] | logD [6] | Efficacy [7] [%]
1 | CC(C)(O)c1ccn2c(-c3ccc(F)c(-c4ccccc4C#N)c3)cnc2c1 | 4.35 | 35 | 61 | 5.16 |  |  | 
2 | CC(C)(O)c1ccn2ccnc2n1 |  |  |  |  | 5.4 | 0.1 | 
3 | CC(C)(O)c1ccn2c(-c3ccc(F)c(-c4ccccc4C#N)c3)cnc2n1 | 0.71 |  | 79 | 0.47 |  |  | 60
4 | c1ccn2ccnc2c1 |  |  |  |  | 6.9 | 0.8 | 
5 | CC(C)(O)c1ccn2ccnc2c1 |  |  |  |  | 7.2 | 0.6 | 
6 | CC(C)(O)c1ccn2c(-c3ccc(F)c(-c4ccccc4C#N)c3)cnc2c1F | 0.2 |  | 104 | 0.32 |  |  | 34
7 | Fc1cccn2ccnc12 |  |  |  |  | 4.9 | 0.9 | 
8 | CC(C)(O)c1ccn2ccnc2c1F |  |  |  |  | 5.4 | 1.1 | 
9 | c1cnc2nccn2c1 |  |  |  |  | 4.9 | -0.2 | 
